Screens: PubChem, several laboratories
STAT3 blocker: reduces IL-6 driven STAT3 reporter signal | U3A cells, IL-6 STAT3-luciferase reporter, luminescence; host cell line lacks STAT1 | inhibition, % at 5.5 µM | 190,000 tested, 0.89% active;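 active = inhibition above the mean inhibition across all screened compounds plus 3 SD, cut at about 44% in these data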;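 note: 0% = DMSO only wells and 100% = 100 µM nifuroxazide control wells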
STAT1 inh: STAT1 signaling inhibition; NIH 3T3 STAT1-luciferase reporter, IFN-gamma, luminescence; inhibition, % at 5.5 µM; 200,000 tested, 0.35% active; AID 920;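 active = inhibition above a set limit, the mean inhibition across all tested compounds plus 3 SD, cut at about 34% in these data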;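 note: 0% = IFN-gamma with DMSO and 100% = IFN-gamma with 300 µM nifuroxazide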
Hep lipid drop: hepatic lipid droplet formation modulation | AML12 mouse hepatocytes, oleate lipid droplets, BODIPY imaging | 240,000 tested, 0.4% active | inhibition, % at 6.5 µM;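 active = lipid droplet intensity inhibited by at least 50%, with more than 500 cells counted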
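Assay system: AML12 hepatocytes (mouse); Probe or stimulus: oleic acid at 100 µM to induce lipid droplet formation; Dosing: compound at 6.5 µM only; Schedule: compound with oleate, overnight; Detection: fluorescence imaging, 20x objective, two fields per well; Measure: % inhibition of lipid droplet signal.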
Platelet DG rel: modulates dense granule release in human platelets; inhibition, %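 (compounds screened at 7.5 µM in platelet-rich plasma)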; 300,000 tested, 0.22% active; AID 1663; human platelet-rich plasma, SFLLRN dense granule ATP release, luminescence;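 active = mean replicate score, as percent of positive control, at or above 50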
H9c2 TAG inh: inhibitors of triacylglycerol accumulation | H9c2 cells, Nile Red lipid (TAG) fluorescence; cells loaded with 200 µM oleic acid | inhibition, % at 12.5 µM | 230,000 tested, 0.66% active;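 active = pattern-corrected inhibition of lipid staining of at least 50% with the nuclear-stain viability signal not falling by more than 50%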;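 note: 0% = DMSO wells and 100% = triacsin C control wells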
PPC-1+TRAIL kill: PPC-1 cancer cell killing with TRAIL present. PPC-1 cells + TRAIL, ATPLite viability luminescence. cell killing (% activity), % at 4 µM or 5 µM. 220,000 tested, 0.41% active;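 active = cell killing above 50% in the first pass at 4 µM, then a duplicate retest at 5 µM averaging 50% or more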;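 note: plate controls were cells with TRAIL plus DMSO for no effect and medium-only wells lacking cells for full effect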
PPC1 cytotox: PPC-1 cell cytotoxicity. shares compounds with PPC-1+TRAIL kill. PPC-1 viability, ATPlite luminescence, overnight. cytotoxicity, % at 5 µM. 1,200 tested, 50% active;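 active = reconfirmed compounds whose average cytotoxicity reaches 50% or more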;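 note: 0% = DMSO-treated cells and 100% = wells holding medium but no cells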
Active calls of the source: *. This is a sample that favours compounds with a hit; in the whole collection about 1.5% have one here.

Screening CN(C)c1ccc(/C=C2\SC(=O)N(CCc3nnc(N)s3)C2=O)cc1 returned Hep lipid drop 7.8, Platelet DG rel -7.2, H9c2 TAG inh -19.0, PPC-1+TRAIL kill 64.7* and PPC1 cytotox 68.0*.
C(C#CCN1CCOCC1)#CCN1CCOCC1 was read as H9c2 TAG inh 0.8.
Screening C[C@@H]1CN([C@@H](C)CO)C(=O)CCCn2nncc2CO[C@@H]1CN(C)S(=O)(=O)c1ccc(Oc2ccccc2)cc1 returned H9c2 TAG inh -3.8.
For CN(C)C(=O)COc1ncnc2sc(-c3ccccc3)cc12 the results were Hep lipid drop -1.6 and Platelet DG rel 14.6.
`O=C(CN1C(=O)c2ccccc2C1=O)OCC(=O)N1CCCCC1` gave H9c2 TAG inh -24.3.
`CCOC(=O)CNC(=O)CSc1nnc(NC(=O)c2ccc(C)cc2)s1` gave STAT3 blocker 72.4*, STAT1 inh 59.1*, Hep lipid drop 5.7, Platelet DG rel -5.3, H9c2 TAG inh 7.8, PPC-1+TRAIL kill 91.8* and PPC1 cytotox 91.8*.
For Nc1ccc(/C=C/c2ccc3ncccc3c2)cc1 the results were Hep lipid drop 12.0, Platelet DG rel 10.1, PPC-1+TRAIL kill 68.6* and PPC1 cytotox 69.5*.
`C[C@@H]1CN([C@H](C)CO)C(=O)CCCn2nncc2CO[C@H]1CN(C)Cc1ccc2c(c1)OCO2` gave H9c2 TAG inh -16.3.
Screening CCCCN(C(=O)COC(=O)c1sccc1C)c1c(N)n(CCC)c(=O)[nH]c1=O returned H9c2 TAG inh -9.5.
CCC(C)C(CO)NCCCn1cnc2c(OCc3ccccc3)ncnc21 (stereo unspecified) was read as H9c2 TAG inh -1.5.
`Cc1csc(NC(=O)c2cc3c(s2)CCCCC3)n1` gave STAT3 blocker 96.6*, STAT1 inh 67.8*, Hep lipid drop 1.7, Platelet DG rel 25.6, H9c2 TAG inh 12.9, PPC-1+TRAIL kill 84.8* and PPC1 cytotox 82.1*.
`CCOC(=O)C1=C(CSc2nc(-c3ccncc3)ccc2C#N)OC(N)=C(C#N)C1c1ccc(OC)cc1` (stereo unspecified) gave STAT3 blocker 4.3, STAT1 inh 5.1, Hep lipid drop -1.5, Platelet DG rel 10.2, H9c2 TAG inh 13.6, PPC-1+TRAIL kill -12.2 and PPC1 cytotox -21.9.
CC(C)C(=O)Nc1ccc2oc(-c3cc(F)c(F)cc3Cl)nc2c1 was read as STAT3 blocker 12.8, STAT1 inh -17.0, Hep lipid drop 3.6, Platelet DG rel 3.4 and PPC-1+TRAIL kill -3.4.
For CC(C)(C)c1nc2scc(-c3ccc(Cl)cc3)c2c(=O)o1 the results were STAT3 blocker 7.6, STAT1 inh -0.1, Hep lipid drop 2.2, Platelet DG rel -2.7, H9c2 TAG inh -110.9, PPC-1+TRAIL kill -4.7 and PPC1 cytotox -2.5.
For C(=N\Nc1nc2ccccc2[nH]1)/c1cccc2cccnc12 the results were Hep lipid drop 1.5, Platelet DG rel 12.0, H9c2 TAG inh 66.7*, PPC-1+TRAIL kill 53.2* and PPC1 cytotox 51.8*.
O=C(NCCO)c1ccc2c3n(nc2c1)-c1ccccc1CO3 was read as Platelet DG rel 14.3, H9c2 TAG inh 17.6, PPC-1+TRAIL kill 70.6* and PPC1 cytotox 70.3*.
`COc1ccc([C@H]2CC(=O)C=C(c3ccc4c(c3)sc3ccccc34)C2)cc1` gave H9c2 TAG inh -2.6.
Screening O=C(NCCc1ccccc1F)C(=O)Nc1nccs1 returned STAT3 blocker 3.9, STAT1 inh -24.0, Platelet DG rel 5.7, H9c2 TAG inh 14.3, PPC-1+TRAIL kill -0.5 and PPC1 cytotox -1.2.
CCN1CCN(c2ncnc3c2cnn3-c2ccc(Cl)cc2)CC1 was read as Hep lipid drop 7.3, Platelet DG rel 10.9, H9c2 TAG inh -6.9 and PPC-1+TRAIL kill 7.9.
